# An excerpt weighted towards active compounds, which were near 3.9% of everything screened.
# TAAR1 agonist: agonists of human TAAR1; Q96RJ0; CHO RD-HGA16 TAAR1, Fluo-8 calcium fluorescence; vehicle wells 0%, saturating PEA agonist 100%; activation, % at 3 µM; 360,000 compounds, 0.99% hits;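 active = activation above the mean activation of all test compounds in the run plus 3 SD, cut at about 38% in these data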
#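 Test system: RD-HGA16 (CHO) cells co-expressing Gα16 and hTAAR1 | Doses: Single dose, 3 µM | Schedule: 17-24 h seeding, 75 min 37 °C dye, 30 min RT | Evaluation: % activation from peak over basal fluorescence ratio, DMSO-to-PEA scaled | Technique: Kinetic Fluo-8 calcium fluorescence | Benchmarks: Low control DMSO, high control PEA (EC100)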
# CHRM1 agonist: activates human CHRM1 receptor; CHO-K1 hM1, Fluo-8 calcium fluorescence, agonist mode; 0% DMSO, 100% acetylcholine EC100; 360,000 compounds, 0.33% hits; AID 588814; activation, % at 3 µM;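 active = activation above the run's mean compound activation plus 3 SD, cut at about 16% in these data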;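 note: peak over basal fluorescence ratio within a 140 s kinetic read after compound addition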
# TAAR1 antag: antagonists of human TAAR1; CHO RD-HGA16 TAAR1, Fluo-8 calcium fluorescence, antagonist; 360,000 compounds, 1.5% hits; Q96RJ0; inhibition, % at 3 µM;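 active = inhibition above a per-plate cutoff, the mean inhibition of test compounds on that plate plus 3 SD, cut at about 49% in these data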;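 note: 0% = DMSO plus EC80 beta-PEA response and 100% = DMSO alone without agonist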
#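 Material: CHO RD-HGA16 cells bearing hTAAR1; compound dosing: one-point dosing, 3 µM nominal final; schedule: dye loading 75 min at 37 °C, then 30 min room temperature; measured by: calcium fluorescence with Fluo-8; control set: vehicle and agonist controls; replication: n of 1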
# CHRM1 antagonist: human CHRM1 antagonism | 360,000 compounds, 1.3% hits | CHO-K1 hM1, Fluo-8 calcium fluorescence, ACh EC80 antagonist | inhibition, % at 3 µM | AID 588852;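 active = percent inhibition above its own plate's cutoff, namely the mean of that plate's compound wells plus 3 SD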;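 note: peak over basal fluorescence ratio during 140 s after agonist addition; 0% = ACh EC80 plus DMSO and 100% = DMSO alone without agonist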
# m5-HT2A agonist: activates the mouse 5-HT2A serotonin receptor | CHO-K1 mHTR2A beta-arrestin complementation, luminescence; percent of 30 µM serotonin response | activation, % at 7.6 µM | 360,000 compounds, 0.66% hits | AID 624169;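 active = activation above a run cutoff, the mean activation of all tested compounds plus 3 SD, cut at about 14% in these data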;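 note: 0% = plate median of compound wells and 100% = 30 µM serotonin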
# Target sequence (P35363 whole entry, looked up): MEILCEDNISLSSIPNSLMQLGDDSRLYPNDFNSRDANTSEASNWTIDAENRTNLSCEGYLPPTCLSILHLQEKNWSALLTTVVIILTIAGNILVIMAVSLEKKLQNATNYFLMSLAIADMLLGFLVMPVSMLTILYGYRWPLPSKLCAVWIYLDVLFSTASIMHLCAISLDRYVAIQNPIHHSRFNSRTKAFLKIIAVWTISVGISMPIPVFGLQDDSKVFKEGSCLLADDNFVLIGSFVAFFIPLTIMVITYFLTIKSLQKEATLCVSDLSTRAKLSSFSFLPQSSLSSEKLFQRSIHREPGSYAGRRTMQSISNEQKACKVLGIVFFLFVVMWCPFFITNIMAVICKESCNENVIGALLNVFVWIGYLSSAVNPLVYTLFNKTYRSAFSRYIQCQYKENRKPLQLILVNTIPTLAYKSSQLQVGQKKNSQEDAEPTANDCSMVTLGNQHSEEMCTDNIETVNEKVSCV
# CHRM1 PAM: positive allosteric modulators of human M1 muscarinic receptor | AID 588819 | activation, % at 3 µM | P11229 | CHO-K1 hM1, Fluo-8 calcium fluorescence, ACh EC20; 0% = ACh EC20, 100% = maximal ACh | 360,000 compounds, 0.088% hits; in the data active = activation above about 19%, passing the limit was not always enough
# Active calls of the source: *; / = not tested or not shown.
SMILES,TAAR1 agonist,CHRM1 agonist,TAAR1 antag,CHRM1 antagonist,m5-HT2A agonist,CHRM1 PAM
O=C(COC(=O)/C=C/c1ccc(F)cc1)NC1CCCCCC1,-1,9,2,-1,1,14
O=C1CC[C@@H]2C[C@@]3(C[C@@H]4CCN1[C@H]24)Nc1cc([N+](=O)[O-])ccc1NC3=NCc1ccccc1,3,-3,6,-6,-8,11
CC(NC(=S)N1CCN(c2ccccc2)CC1)c1ccccc1 (stereo not drawn),1,-4,-17,-6,-5,4
CC(C)(CO)NCc1ccccc1OCC(=O)Nc1ccccc1,-1,-2,8,-14,3,16
Cc1ccc(C(=O)N2CCN(c3ccc(NC(=O)COc4ccccc4C)cc3)CC2)cc1,9,-2,55*,12,6,-3
COc1ccc(-c2csc(NC(=O)c3ccc(S(C)(=O)=O)cc3)n2)cc1,27,-1,53*,4,6,-2
OCCN1CCN(CC(O)COC(c2ccc(F)cc2)c2ccc(F)cc2)CC1 (stereo not drawn),0,-7,-10,-5,-6,6
CCCCOC1CC(c2ccc(OCc3ccc(OC)cc3)c(OC)c2)N(C)O1 (stereo not drawn),7,-6,6,9,-1,-4
CN(C)c1cc[n+](CC(=O)Nc2ccc(Oc3ccccc3)cc2)cc1,5,-15,10,64*,-8,-36
CN(C)CC/C=C1/c2ccc(F)cc2Sc2ccc(Cl)cc21,34,-6,-5,100*,-12,-25
Fc1ccc2cnc(-c3ccccc3)c(-c3cc(C(F)(F)F)cc(C(F)(F)F)c3)c2c1,3,-2,-21,4,3,7
CCc1nc2ccc(C(=O)Nc3cc(-c4ccccc4)ccc3OC)cn2c1N(C=O)CCC(C)C,3,1,-16,-12,-2,13
Cc1ccc(N/C(N)=N/c2nc(CSc3ccccn3)cc(=O)[nH]2)c(C)c1,-1,-4,6,-3,-11,-1
CN(CC(=O)Nc1cccc(S(=O)(=O)N2CCCCC2)c1)Cc1ccc(F)cc1,5,-1,30,12,-7,-13
CCN(CC)S(=O)(=O)c1cc(C(=O)Nc2cc(Cl)ccc2N2CCN(C)CC2)ccc1Cl,4,-6,11,-10,1,6
CSc1nc(N)nc(SCC(=O)Nc2cccc(F)c2)c1C#N,13,1,40,24*,-3,-10
Cc1cc(Br)c(NC(=O)COC(=O)C2CCCCC2)c(Br)c1,9,-5,-8,-15,11,7
CCN(CC)CCNC(=O)C1(c2ccccc2)CCCCC1,3,-8,-5,40*,-3,-23
Cc1ccc(C)c(NC(=S)/C(=C(\[O-])c2ccc(Cl)s2)[n+]2ccccc2)c1,11,-6,-9,23*,0,-11
O=S(=O)(c1cc(F)ccc1F)N1CCN(c2ncnc3ccccc23)CC1,11,0,37,31*,2,-13
Cc1[nH]c2ccccc2c1C(=O)CSc1nc2ccccc2[nH]1,14,-1,55*,2,1,-10
Nc1ccc2c3c(cccc13)-c1ccccc1-2,82*,37*,72*,42*,1,-14
COCc1ccc(CN2CCCCC2C(=O)Nc2ccc(Oc3ccccc3)nc2)o1 (stereo not drawn),3,-5,-18,47*,-2,-22
Cc1nc2ccccc2cc1OCc1ccccc1,21,-2,12,18*,3,-12
OC(CNC1Cc2ccccc2C1)COc1ccc(Cl)cc1 (stereo not drawn),9,-6,8,-9,-6,3
SMILES,TAAR1 agonist,CHRM1 agonist,TAAR1 antag,CHRM1 antagonist,m5-HT2A agonist,CHRM1 PAM
N#Cc1nc(-c2ccccc2F)oc1NCCc1ccccc1,7,-5,11,6,8,0
O=C(COC(=O)CNC(=O)c1ccc(Cl)cc1Cl)NNC(=O)c1ccccc1F,-1,-1,12,-7,-1,3
CC1CC(C)CN(S(=O)(=O)c2ccc(C(=O)NCc3ccc4c(c3)OCO4)cc2)C1 (stereo not drawn),1,-4,15,-6,-12,5
O=C(Nc1cccc(Cl)c1)ON=C1c2ccccc2-c2ccccc21,6,-9,14,29*,-2,-16
CS(=O)(=O)c1sc(C#N)c2c1C(=O)CC(c1ccccc1)C2 (stereo not drawn),4,-8,73*,33,-10,-13
NC(c1csc(Nc2ccc(C(=O)c3ccccc3)cc2)n1)C1CCCCC1 (stereo not drawn),46*,0,41,-2,-1,1
CCOc1ccc(C(=O)CCc2nc3ccccc3s2)cc1,6,-11,-12,1,21*,-10
CCCNC(=O)C1(C)CCCN(Cc2c3ccccc3nn2C)C1 (stereo not drawn),3,-2,-23,-17,10,6
COCCN(CC(=O)Nc1cccc(C)c1C)C(=O)c1cc(-c2cccs2)nn1-c1ccccc1,18,-3,51*,18,7,-11
Cc1ccc(F)cc1NC(=O)COC(=O)C1CCN(c2ccc(C(F)(F)F)cn2)CC1,1,-4,1,-14,-1,12
O=C(c1cc(Cl)cc(Cl)c1)N1CCC2CC1c1cc(N3CCCCC3)ccc12 (stereo not drawn),3,-11,-15,70*,-6,-33
O=C(NC(NC(=S)Nc1ccccc1)C(Cl)(Cl)Cl)c1cccc(Cl)c1 (stereo not drawn),12,4,34,30*,-1,-16
COc1cccc(CCN2CCC(CNS(=O)(=O)c3cc(-c4cc(C)no4)ccc3OC)CC2)c1,3,-3,8,37*,-8,-23
CCOC(=O)c1ccc(CNCc2ccc(Br)cc2)cc1,3,3,-21,65*,-2,-17
CCN1C(=O)c2ccc(C(=O)Nc3c(C)cc(C)cc3C)cc2C1=O,1,0,-5,-8,2,7
Cc1cc(C)cc(OCC(=O)Nc2ccc(N3CCCC3)cc2)c1,/,-12,/,56*,-5,-36
O=C(NCCCN1CCN(Cc2ccccc2)CC1)C1CCN(c2nnc(-n3cccc3)s2)CC1,-2,-4,-15,44*,-2,-21
COc1ccc(S(=O)(=O)N(C)C[C@H]2OCc3cn(nn3)CCCC(=O)N([C@@H](C)CO)C[C@@H]2C)cc1,4,-2,5,-22,2,3
Nc1ncnc2c1ncn2C1CCCO1 (stereo not drawn),2,20*,-7,-17,1,-11
